Drawing on ChEMBL document CHEMBL4513216, “Probing the Open Global Health Chemical Diversity Library for Multistage-Active Starting Points for Next-Generation Antimalarials” (ACS Infect Dis, 2020), this text covers cytotoxicity for 98 molecules.

The series in a line: Toxicity liver stage against HepG2, at 10uM. In kind it is cell-based. Also on record: test concentration 10 uM, cell line HepG2-A16-CD81EGFP. Particulars: human, HepG2-A16-CD81EGFP cells; read-out: INHIBITION
In outline: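 Uninfected HepG2-A16-CD81EGFP cells, 3 × 10^3 per well, 1536-well, plated on prespotted compound at 10 μM final, parasite-free screening media added to match infected plates; puromycin 10 μM positive, DMSO 0.5% negative; run in parallel with 48 h PbLuc assay at 37 °C, 5% CO2; viability by CellTiter-Glo luminescence, normalized to controls.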

Regarding `COc1cccc(CCNC(=O)NC(C)C)c1O`, the cytotoxicity at 10 µM amounted to 2.27%. As to `COC1CCN(C(=O)Cn2ncc(N3CCCCC3)cc2=O)C1` (stereo not drawn), the cytotoxicity at 10 µM is -2.69%. In the case of `CCC(=O)N1CCC(Cc2cnc(Nc3cnccn3)cn2)CC1`, the cytotoxicity at 10 µM is -2.19%. The value for `CCCc1n[nH]c(C2CN(C(=O)CCCn3cccn3)CCO2)n1` (stereo not drawn) was -7.87%; that for `CN(Cc1ccccc1)CC1CC2(CO1)CN(Cc1nccs1)C2` (stereo not drawn) was 8.88%; that for `Cc1ncsc1C(=O)NCCN1CCCCCC1=O` was 12.1%. `CCOCCn1c(=O)n(CCC(C)C)c2ncc(C(=O)O)cc21`: the cytotoxicity at 10 µM came to 2.62%. Next, `Cc1cc(C(=O)N2CCN(c3nc4c(C(C)C)cccc4s3)CC2)no1`: 16.7%; `Cc1nc(CCC(=O)NCC(N)=O)cc(C2CCNCC2)n1`: -3.03%. Next, `Cn1cc(CN2CCc3c(nc(-c4ccccn4)[nH]c3=O)C2)cn1`: -5.05%; `CC(=O)N1CCC2(C=C(C(=O)NC3CC3)c3ccccc32)CC1`: 4.59%; `O=C(O)COc1ccc(Cl)cc1CN1CCC2(CCOCC2)CC1`: -6.55%.

Turning to `CN(Cc1cc[nH]n1)C(C(=O)O)c1ccc(Cl)cc1` (stereo not drawn), the cytotoxicity at 10 µM came to 0.595%.

For `O=C(NCC1CC1)Nc1cnc2cc(Cl)ccc2c1O`, the cytotoxicity at 10 µM is -0.0788%.

In the case of `Cc1ncn(-c2cc(N3CCN(S(C)(=O)=O)CC3)ncn2)c1C`, the cytotoxicity at 10 µM worked out at 6.23%. For `COCCn1ccc2cc(C(=O)NC3CCOC(C)(C)C3)ccc21` (stereo not drawn), the cytotoxicity at 10 µM was -0.508%. For `CC(C)CCNC(=O)CNC(=O)N1CCc2c([nH]c3ccc(Cl)cc23)C1`, the cytotoxicity at 10 µM was found to be 6.73%. Next, `O=C(NCCS(=O)(=O)N1CCN(c2ncccn2)CC1)C1CCCC1`: -3.91%; `CCn1ncnc1C(C)Nc1cc(C)c2ccc(SC)cc2n1` (stereo not drawn): -0.995%.

Take `c1ncn(Cc2nnc(C3CCN(CC4CC4)CC3)n2C2CC2)n1`: the cytotoxicity at 10 µM stood at 5.2%.

With `Cc1n[nH]c(C)c1CCC(=O)NC1CCCN(c2ccccc2F)C1` (stereo not drawn), the cytotoxicity at 10 µM is -13.7%. In the case of `O=C(NC1CCCCC1)c1nnc2ccc(N3CCOCC3)cc2n1`, the cytotoxicity at 10 µM was found to be 5.97%. The value for `CS(=O)(=O)NCCC1CCCCN1C(=O)NCc1ccccn1` (stereo not drawn) was -0.871%. Regarding `NCC1CN(C(=O)Cn2ncc(N3CCCCC3)cc2=O)CCO1` (stereo not drawn), the cytotoxicity at 10 µM was -8.27%. Regarding `CCCc1nc(CN(CC)C(=O)c2onc3ccccc23)no1`, the cytotoxicity at 10 µM is 9.67%. Next, `Cc1cccc(C)c1NCc1noc(C2CC2)n1`: -5.06%; `COCCn1ccc(NC(=O)Nc2ccccn2)n1`: 3.18%. Next, `CCOc1ccc(CC(CNC(=O)c2ccco2)C(N)=O)cc1` (stereo not drawn): 8.26%. With `O=C(Cc1cccc(F)c1)NCCNCc1ccco1`, the cytotoxicity at 10 µM was -6.08%. As for `c1cc(CNCc2ccc3c(c2)CCO3)cc(N2CCOCC2)n1`, the cytotoxicity at 10 µM worked out at 11.1%. As for `NC(=O)CNC(=O)c1cc(Cn2cnc3ccccc32)[nH]n1`, the cytotoxicity at 10 µM was -4.2%. In the case of `COC(=O)C1CCN(CC2(c3ccc(C)cn3)CCNCC2)CC1`, the cytotoxicity at 10 µM was -0.471%.

Consider `CCc1nc(CN(C)C(=O)C2CC(=O)N(c3cccc(O)c3)C2)no1` (stereo not drawn), for which the cytotoxicity at 10 µM is -10.2%. As to `Cc1ccc(=O)n(Cc2nc(C(C)OCC(C)C)no2)n1` (stereo not drawn), the cytotoxicity at 10 µM was -3.21%. Regarding `CCCNC(=O)c1ncn2c1CN(CC(C)C)S(=O)(=O)c1ccccc1-2`, the cytotoxicity at 10 µM is -72%. The value for `CCOc1ncccc1NC(=O)NC1CCCN(c2ncccn2)C1` (stereo not drawn) was -10.6%; that for `Cc1ncn(CCNC(=O)Nc2ccc(OC(F)(F)F)cc2)c(=O)c1C` was -1.32%.

Turning to `c1csc(-c2nc(CN3CCOC(Cn4cccn4)C3)co2)c1` (stereo not drawn), the cytotoxicity at 10 µM was -11.1%. The value for `CCCc1nc(CN2CCCC2Cn2cncn2)no1` (stereo not drawn) was -2%.

`CC(NCC1(N(C)C)CCOCC1)c1ccc(Cl)cc1` (stereo not drawn): the cytotoxicity at 10 µM was -3.19%. For `COc1ccc(CN(Cc2ccsc2)CC2CCCO2)cn1` (stereo not drawn), the cytotoxicity at 10 µM was -6.16%. Next, `O=C1CC[C@H](C(=O)N(CCc2ccccc2)C2CCOC2)N1` (stereo partly drawn): 1.15%. In the case of `Cc1cccc(OCCC(=O)N2CCN(S(=O)(=O)N(C)C)CC2)c1C`, the cytotoxicity at 10 µM worked out at 2.66%. Next, `CC(C)CC(C)NCc1cccnc1N1CCOCC1` (stereo not drawn): -4.22%; `Cc1ccn2ncc(C(=O)N3CCCC(n4ccnc4C)C3)c2n1` (stereo not drawn): -13.6%; `CN(C)CC1CN(Cc2cccc(C(=O)N(C)C)c2)CCO1` (stereo not drawn): -0.729%.

As to `COc1cccc(C2(NC(=O)CCNC(C)=O)CC2)c1`, the cytotoxicity at 10 µM was determined as 1.6%. As for `CCc1ccc(OCCn2cccn2)cc1`, the cytotoxicity at 10 µM is 8.95%. The value for `Cc1occc1C(=O)Nc1cc(N2CCNC2=O)ccc1Cl` was 8.56%. The value for `CN(C)c1ncc(NC(=O)c2ccccc2C(F)(F)F)cn1` was -9.66%. Next, `CCCN1CCC(c2cc(CCOc3ccc(C(F)(F)F)cc3)[nH]n2)C1` (stereo not drawn): -3.58%; `O=C(CN1CCCC(c2ccn[nH]2)C1)Nc1nncs1` (stereo not drawn): -43.9%; `O=C(C1CC=CC1)N1CCC2(CCN(Cc3ccccn3)C2=O)C1` (stereo not drawn): 0.908%. In the case of `CC(C#N)CSc1ccccc1NCC(=O)NC(C1CC1)C1CC1` (stereo not drawn), the cytotoxicity at 10 µM was 14.5%. As to `N#Cc1c(Cl)nsc1NCCN1CCOCC1`, the cytotoxicity at 10 µM is 9.64%. `COCCN(C)C(=O)c1ccc2onc(-c3coc(C)n3)c2c1`: the cytotoxicity at 10 µM was -144%. The value for `CSCC(=O)N1CCCC1c1noc(C2CC2)n1` (stereo not drawn) was 17%; that for `O=C(Nc1ccccc1)c1ccc(NCc2nccs2)nn1` was 5.62%; that for `Cc1ccc2cnn(CCC(=O)NCc3c(C)nn(C)c3C)c2c1` was -8.19%. The value for `Cc1cc(CN(C)C(=O)NC2CCN(Cc3ccccc3)C2)no1` (stereo not drawn) was -0.421%. The value for `CCC(NS(=O)(=O)N1CCOCC1)c1ccccc1OC` (stereo not drawn) was -45.1%; that for `NC(=O)CC1CCN(C(=O)c2cnc(-c3ccccc3F)s2)CC1` was -0.608%. On to `COc1ccc(O)c(C(=O)NCC2CCCN(C3CCOCC3)C2)c1` (stereo not drawn), for which the cytotoxicity at 10 µM was -3.23%.

Turning to `CSc1ccc(C)c(C(=O)Nc2c(C(N)=O)n[nH]c2C)c1`, the cytotoxicity at 10 µM was 3.36%. Consider `CNC(=O)C1CCN(C(=O)NCc2ccc(-c3ccn[nH]3)cc2)CC1`, for which the cytotoxicity at 10 µM was -4.22%. The value for `COCc1ccc(C(=O)N2CC[C@H](O)[C@@H](n3ccnc3)CC2)cc1` was -12.1%; that for `CC(C)c1nc(CN(C)C(=O)c2cn3ccsc3n2)cs1` was 8.35%; that for `CCOC(=O)C1CSCCN1C(=O)c1ccc(-n2nc(C)cc2C)cc1` (stereo not drawn) was -4.92%.

As to `CC(C)N(CC(N)=O)Cc1csc(COc2ccc(F)cc2)n1`, the cytotoxicity at 10 µM came out at 33.9%. The value for `COc1ccc(-c2nnc(C(C)N3CCC4(CC3)OCCO4)o2)cc1` (stereo not drawn) was 12.5%. The value for `O=C(C1CC(c2ccccc2)=NO1)N1CCc2ccccc21` (stereo not drawn) was -0.643%; that for `O=C1CC(NS(=O)(=O)N2CCOCC2)CN1CCc1ccccc1` (stereo not drawn) was 14.4%; that for `Cc1ccc(C(=O)N[C@H]2CN(CCO)C[C@@H]2C2CC2)cc1Cl` was 6.93%. The value for `O=C(CC1CCCO1)NS(=O)(=O)Cc1cc(-c2ccccc2)no1` (stereo not drawn) was 9.95%; that for `OCc1cn(Cc2cccc(F)c2)nn1` was 8.95%. With `O=C1NCCN1C1CCN(Cc2nc(-c3ccsc3)no2)CC1`, the cytotoxicity at 10 µM worked out at 44.8%. For the molecule `COc1cccc(CN(C)CCCn2cnc3c(N)ncnc32)c1`, the cytotoxicity at 10 µM was -2.63%. As for `CN(CC(=O)NCc1ccccn1)CC1CCCN1c1cccnn1` (stereo not drawn), the cytotoxicity at 10 µM was -5.47%. Next, `O=C(C1CCOc2ccccc21)N1CCOc2cccc(F)c21` (stereo not drawn): 4.52%; `Cc1oncc1C(=O)N1CC2CC1(C(=O)N(C)C)C2`: -0.95%; `COC(=O)c1cc(OCC2CCC2)cc(C(=O)N[C@@H]2CCCNC2)c1`: -3.16%. The value for `COc1ccc(CNC2CCN(CCc3ccncc3)CC2)cc1O` was -10.5%.

Turning to `Cc1ccc(N2CCCC(NCc3cc(C)on3)C2)nn1` (stereo not drawn), the cytotoxicity at 10 µM was -4.8%. `Cn1ccc(CN2CCCC23CCNCC3)n1`: the cytotoxicity at 10 µM came out at 4.86%. On to `CCn1cc(S(=O)(=O)NCC(c2ccccc2)N2CCOCC2)c(C)n1` (stereo not drawn), for which the cytotoxicity at 10 µM is 2.76%.

Turning to `O=C(c1ccc(F)cc1F)N1CC[C@H](O)[C@@H](N2CCOCC2)CC1`, the cytotoxicity at 10 µM was 2.62%.

As to `Cc1ccc(CN2CCC3(CC2)C(=O)Nc2ccccc23)s1`, the cytotoxicity at 10 µM turned out to be 2.88%. As for `Cc1ccc(CN2Cc3nnn(C)c3C(COCC3CC3)C2)s1` (stereo not drawn), the cytotoxicity at 10 µM came out at 4.27%. `CCCN1CCN(C(=O)c2cnccc2C)[C@H]2CS(=O)(=O)C[C@H]21`: the cytotoxicity at 10 µM was -1.7%.

In the case of `CCC(Nc1nc(C)nc2c1cnn2C)c1ncnn1CC` (stereo not drawn), the cytotoxicity at 10 µM is -7.17%.

Take `O=C(NCc1cccs1)C1CCN(c2cc(-n3ccnc3)ncn2)CC1`: the cytotoxicity at 10 µM was -3.27%. Consider `CC1c2ncc(COCC3CC3)n2CCN1S(=O)(=O)N(C)C` (stereo not drawn), for which the cytotoxicity at 10 µM is 18.4%. As for `O=C(O)[C@@H]1CN(Cc2c[nH]c(CC3CCCC3)n2)C[C@H]1c1ccncc1`, the cytotoxicity at 10 µM was 1.08%.

`CCc1cnc2c(c1Nc1ccc(OC)cc1)c(=O)n(C)c(=O)n2C`: the cytotoxicity at 10 µM was found to be 4.26%. The value for `COc1ccc(CNC(=O)NCC(O)(c2cccs2)C2CC2)cc1` (stereo not drawn) was 0.227%. The value for `COCc1cccc(CNc2cnn(C(C)(C)C)c(=O)c2Cl)c1` was 59.2%; that for `COc1cccc(OC)c1C(C(=O)O)N(C)Cc1c(C)n[nH]c1C` (stereo not drawn) was 2.14%; that for `COc1ccc2c(C)nc(N3CCN([C@H]4CCCC[C@@H]4O)CC3)nc2c1` was 7.24%.
